Screening results (PubChem BioAssay)
MRP reversal = reverses drug resistance mediated by MRP | 85,000 compounds, 0.04% hits | H69AR cells + 2 uM doxorubicin, CellTiter-Glo, 72 h | differential viability (reversal), % at 10 µM;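 active = viability drop by adding the cancer drug above about 55%, with treated viability meeting a 40% cutoff, limit read from the data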;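 also: larger differential means the compound sensitizes cells more to doxorubicin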
Yeast lifespan up = yeast lifespan extension; S. cerevisiae growth with nicotinamide, OD615; deaD strain in restrictive glucose medium; inhibition of the nicotinamide effect, % at 10 µM; 130,000 compounds, 0.68% hits;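 active = inhibition above a set limit, placed 3 SD over the median of all compounds, cut at about 26% in these data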
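Test system – modified budding yeast, DeaD strain · Compound – single dose 10 µM compound, 0.25% DMSO · Times – culture preincubation 4 h, compound exposure 48 h, both 30 °C · Detection – optical density (absorbance) at 615 nm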
Phagocyt inh = inhibitors of macrophage phagocytosis | inhibition, % at 5 µM | J774A.1 macrophage IgG-bead phagocytosis, imaging | 110,000 compounds, 0.07% hits | AID 1029;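 active = inhibition above the mean of the plate negative controls plus 5 SD, cut at about 13% in these data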;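 also: phagocytic index as fraction of beads internalized from green versus red external bead signal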
SDO1 yeast rescue = sdo1-depleted yeast growth rescue; S. cerevisiae sdo1-depleted JHY4D growth rescue, OD600 30 h; stronger effect = higher value; pdr5 snq2 efflux-pump mutant strain; z-score at 10 µM; 140,000 compounds, 0.21% hits; AID 817;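 active = z-score above 3 at both the 24 hr and the 30 hr optical density reads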
MRP1 act = activates MRP-1. H69AR cells + doxorubicin, viability rescue, CellTiter-Glo. viability increase, % at 10 µM. 140,000 compounds, 0.61% hits;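 active = viability gain under doxorubicin at or above a set limit, the compound median plus 3 SD, cut at about 4.7% in these data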;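 also: MRP-1 overexpressing cells given doxorubicin 25 µM after compound pretreatment; 18-22 h compound pretreatment then 72 h with doxorubicin before readout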
BB579 growth dn = chemicals that inhibit yeast BB579 growth in restrictive medium (lifespan-shortening candidates); S. cerevisiae BB579 growth, OD615, 48 h; inhibition, % at 10 µM; 140,000 compounds, 0.51% hits;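 active = inhibition above a set limit, 3 SD over the mean compound inhibition, cut at about 44% in these data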
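Test system: Saccharomyces cerevisiae DeaD strain BB579, replicative lifespan model yeast | Buffer or medium: Restrictive CSMM-D medium | Doses: One dose, 10 µM compound with 0.25% DMSO | Incubation: 48 h exposure, 30 °C | Detection: Culture absorbance at 615 nm | Control set: Amphotericin B at 10 µg/mL as positive control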
Large screens that a line does not name were inactive; [ ] = dose if it differs, or a comment. Only some compounds are listed: those with a hit (about 2.1% of all), similar ones and a draw of the others.

O=C(Nc1cccn(Cc2c(Cl)cccc2Cl)c1=O)c1c(Cl)cccc1Cl	MRP1 act 9.2 (no result: MRP reversal, Phagocyt inh)
CCc1cc[n+](-c2nc([O-])sc2C=O)cc1	none (no result: MRP reversal)
CC(=O)Oc1oc(-c2ccccc2)nc1C=Nc1ccccc1	Yeast lifespan up 46
CCCSc1nc(N)cc(=O)[nH]1	Yeast lifespan up 34
O=c1cc(O)nc(SCc2ccc(Cl)cc2)[nH]1	none
CC1CN(c2nc3ccccc3nc2C(C#N)C(=O)NCc2ccc3c(c2)OCO3)CC(C)O1 (configuration not stated)	none
COC(=O)CSC1=NS(=O)(=O)c2ccccc21	none
O=c1[nH]c2ccccc2c2nc3ccccn3c12	BB579 growth dn 79.8
O=C1CNC(=S)N1c1nc(-c2ccccc2)cs1	MRP1 act 4.8 (no result: MRP reversal)
O=C(NCc1cccnc1)c1cccc2c1C(=O)N(C1CCCCC1)C2	Yeast lifespan up 52.2 (no result: Phagocyt inh)
COc1ccc(S(=O)(=O)n2nc(-c3cc(OC)c(OC)c(OC)c3)cc2N)cc1OC	none (no result: Phagocyt inh)
CCOCC(=O)Nc1nc2c(s1)C(=O)CC(C)(C)C2	BB579 growth dn 45.0
CCCCOC(=O)c1ccc(NC(=O)/C=C/c2cccs2)cc1	MRP1 act 4.8 (no result: MRP reversal)
CC(C)c1cc[n+](-c2nc([O-])sc2C=O)cc1	Yeast lifespan up 31 (no result: MRP reversal)
Cc1nc([N+](=O)[O-])c(Br)n1CC(=O)c1ccc2ccccc2c1	Phagocyt inh active
O=C(NC(=S)Nc1nc(-c2ccc(Br)cc2)cs1)c1cccnc1	none (no result: MRP reversal, Phagocyt inh)
CC(C)(C)NC(=O)COC(=O)c1snc(C(=O)NC2CCCCC2)c1N	none
O=C1C=CC2C(c3ccc4c(c3)OCO4)CC1N2Cc1ccccc1 (configuration not stated)	Yeast lifespan up 50 (no result: MRP reversal)
CCOc1ccccc1CNC(=O)c1cc2oc3ccccc3c2n1CC	Phagocyt inh 186, MRP1 act 7.6
Cc1cccc(N(CC(=O)NC2CCCCC2)C(=O)c2ccc(C)s2)c1	none (no result: MRP reversal)
CCCCOc1ncnc2c1[nH]c1ccc(F)cc12	none
COc1ccc(NC(=O)N(CCc2ccccc2)Cc2cc3c(C)cc(C)cc3[nH]c2=O)cc1	none
Cc1ccc2[nH]c(=O)c(CN(CCO)Cc3nnnn3CCc3ccccc3)cc2c1	Yeast lifespan up 68.3
COC(=O)CSc1nnc(-c2ccco2)n1Cc1ccco1	none
Brc1ccc(OCc2nc(-c3ccccn3)n[nH]2)cc1	MRP1 act 8.4
Cc1nc(N2CCN(Cc3ccc4c(c3)OCO4)CC2)nc2c1C(=O)CC(c1ccco1)C2 (configuration not stated)	none (no result: MRP reversal)
Cc1ccc(/C=N\NC(=O)c2cc([N+](=O)[O-])cc([N+](=O)[O-])c2)o1	none (no result: MRP reversal)
Cc1nc(N2CCN(Cc3ccccc3)CC2)nc2c1C(=O)CC(c1ccco1)C2 (configuration not stated)	MRP1 act 5.6
N#Cc1ccc(OCCOCCNC2CCCC2)cc1	none (no result: MRP reversal)
CCOc1ccc(C(=O)C(CN2CCOCC2)c2ccccc2)cc1 (configuration not stated)	Yeast lifespan up 49 (no result: MRP reversal)
Cc1nnc(SCCn2c(N3CCCC(C)C3)nc3c2c(=O)[nH]c(=O)n3C)s1 (configuration not stated)	none
CC1=NN(c2ccc(C(F)(F)F)cn2)C(=O)C1	Yeast lifespan up 58.1 (no result: MRP reversal, Phagocyt inh)
COc1ccccc1N1CC(C(=O)Nc2nnc(SCc3ccccn3)s2)CC1=O (configuration not stated)	Yeast lifespan up 29.7 (no result: MRP reversal)
COc1ccc(-c2cc(N)n(S(=O)(=O)c3c(F)c(F)c(F)c(F)c3F)n2)cc1OC	Yeast lifespan up 76.9
CCCCCCCCCCCCCCCC[n+]1cccc(C(=O)N(CC)CC)c1	BB579 growth dn 101 (no result: MRP reversal)
O=C1[C@@H]2[C@H](Cc3ccc(O)cc3)N[C@]3(C(=O)Nc4ccccc43)[C@@H]2C(=O)N1c1ccc(F)cc1	MRP1 act 5.7
CCn1c(=O)n(Cc2ccco2)c(=N)c2c3c(sc21)COC(C)(C)C3	none (no result: MRP reversal)
O=C(/C=C/c1ccccc1Cl)Nn1cnc2ccccc2c1=O	none (no result: MRP reversal)
S=C(NCc1ccccn1)Nc1ccccc1Cl	MRP1 act 8.2 (no result: MRP reversal)
COC(=O)c1cc(OC)nc2c1c(=O)n(C)c(=O)n2C	none (no result: MRP reversal)
CC(=O)Nc1ccc(C(=O)CSc2nnc(-c3ccc(O)cc3)n2CC2CCCO2)cc1 (configuration not stated)	Yeast lifespan up 63.6
CCn1c(Sc2nc(C)nc3scc(-c4cccs4)c23)n[nH]c1=O	BB579 growth dn 99.0
O=C(N/N=C/C=C/c1ccccc1[N+](=O)[O-])c1cc(-c2cccnc2)nc2ccccc12	none (no result: MRP reversal)
Cc1cc(C)n(CCC(=O)N/N=C/c2ccc(O)cc2O)n1	none (no result: MRP reversal)
CCn1c(CNC(=O)c2cccs2)nnc1SCC(=O)NCCc1ccccc1	none
O=c1c(Cl)c(Nc2cccc(Cl)c2)cnn1-c1nc2ccccc2s1	none (no result: MRP reversal)
Cc1ccc2c(c1)c(=O)c(Br)c(C)n2Cc1ccccc1	none (no result: MRP reversal)
CCn1cc([N+](=O)[O-])c(C(=O)N2CCN(C(=O)c3ccco3)CC2)n1	none (no result: MRP reversal)
O=c1cc(-c2ccncc2)oc2ccccc12	BB579 growth dn 46.0
CCC(C)NCCCCOc1ccc(Br)cc1 (configuration not stated)	none (no result: MRP reversal)
O=C1NC(=O)C2(COC3(CCCC3)OC2)S1	MRP1 act 4.8
COc1ccc(OCCNC2CCCC2)cc1	BB579 growth dn 70.6 (no result: MRP reversal)
O=C1CC(c2cccc(Br)c2)c2cc3c(cc2N1)CCC3 (configuration not stated)	none (no result: MRP reversal)
Cc1cc[n+](CC(=O)c2cc3ccccc3oc2=O)cc1	Yeast lifespan up 29 (no result: MRP reversal)
CCOC(=O)c1ccc(N=Cc2nc(-c3ccccc3)oc2OC(C)=O)cc1	none
COc1ccc(OC)c(NC(=O)CNC(=O)Cn2cnc3ccccc3c2=O)c1	none
CC1CCc2c(sc3nc(CN4CCOCC4)nc(Sc4ccccc4)c23)C1 (configuration not stated)	BB579 growth dn 46.1 (no result: MRP reversal)
CNc1oc(-c2ccc(C)cc2)nc1P(=O)(c1ccccc1)c1ccccc1	MRP1 act 7.4 (no result: MRP reversal, Phagocyt inh)
COc1cccc(-c2nc3n(n2)C(c2ccc4c(c2)OCO4)C(C(N)=O)=C(C)N3)c1 (configuration not stated)	none (no result: Phagocyt inh)
COCCNC(=O)CSc1nc2ccccc2c2nc(C)nn12	none
O=C(CSc1nc2ccccc2o1)c1cc2ccccc2oc1=O	Yeast lifespan up 38 (no result: Phagocyt inh)
CC(Sc1nncs1)C(=O)Nc1ccc(Cl)cn1 (configuration not stated)	none (no result: MRP reversal)
CCCCCCCCCCCCCCCC[n+]1ccc(C(N)=O)cc1	BB579 growth dn 100 (no result: MRP reversal)
O=C1[C@@H]2C(Cc3ccc(O)cc3)NC3(C(=O)Nc4ccc(F)cc43)[C@@H]2C(=O)N1c1ccccc1 (some centres not stated)	none
COc1cc(/C=N/N(C)c2ccccc2)cc(Cl)c1O	BB579 growth dn 99.7
Fc1cccc(-c2cc3nc(-c4ccccc4)cc(N4CCC5(CC4)OCCO5)n3n2)c1	MRP1 act 6.1 (no result: Yeast lifespan up, Phagocyt inh)
COc1ccc(NC(=O)c2oc3ccccc3c2NC(=O)C2CC2)cc1	none (no result: MRP reversal)
CCC(C)N(C)Cc1cccc(C2(O)CCN(S(=O)(=O)c3ccc(F)c(C)c3)CC2)c1 (configuration not stated)	none
Nc1sc(-c2ccccc2)cc1C(=O)O	Yeast lifespan up 84 (no result: MRP reversal)
